Results: ChEMBL document CHEMBL1156054, “Allosteric functional switch of neurokinin A-mediated signaling at the neurokinin NK2 receptor: structural exploration” (J Med Chem, 2009)
The source made the active and inactive calls. The calls are words filed in the database; no cut-off is given here.

What was measured:
[1] = biological target: T1, Substance-K receptor (Rattus norvegicus) (UniProt P16610); test: Allosteric modulation of rat NK2 receptor expressed in HEK293 cells assessed as formation of active receptor calcium-triggering conformation at 10 uM in presence of 20nM NKA-Bo by FRET assay; type: functional, cell-based
T1 sequence (whole entry): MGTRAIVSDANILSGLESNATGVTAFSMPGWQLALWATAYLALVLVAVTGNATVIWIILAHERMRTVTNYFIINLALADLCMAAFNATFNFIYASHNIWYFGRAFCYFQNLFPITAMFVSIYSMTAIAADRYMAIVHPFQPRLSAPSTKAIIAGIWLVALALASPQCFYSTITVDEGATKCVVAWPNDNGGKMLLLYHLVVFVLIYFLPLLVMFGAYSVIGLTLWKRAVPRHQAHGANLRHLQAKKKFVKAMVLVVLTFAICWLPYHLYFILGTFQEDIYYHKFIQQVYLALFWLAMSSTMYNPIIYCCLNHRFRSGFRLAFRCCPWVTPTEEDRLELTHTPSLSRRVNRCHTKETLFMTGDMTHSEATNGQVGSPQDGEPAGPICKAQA
Procedure, shortened: (§1)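 HEK293 cells stably expressing EGFP-fused rat NK2 receptor (hygromycin B 500 μg/mL selection) are suspended in Hepes-BSA buffer, pH 7.4, with protease inhibitors. EGFP emission is read at 510 nm with 470 nm excitation. 20 nM NKA-Bo is added at 50 s, compound (10 μM) at 450 s for 150 s, then excess unlabeled NKA at 600 s.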

[2] = biological target: T1, Substance-K receptor (Rattus norvegicus); test: Inhibition of NKA-Bo binding to rat NK2 receptor expressed in HEK293 cells at 10 uM by FRET assay relative to neurokinin A; type: cell-based; procedure, shortened: as §1
[3] = biological target: T1, Substance-K receptor (Rattus norvegicus); test: Allosteric modulation of rat NK2 receptor expressed in HEK293 cells assessed as enhancement of neurokinin A-induced intracellular calcium level at 20 uM by spectrofluorimetry; type: functional, cell-based
[4] = biological target: T1, Substance-K receptor (Rattus norvegicus); test: Allosteric modulation of rat NK2 receptor expressed in HEK293 cells assessed as reduction of neurokinin A-induced cAMP production at 10 uM by radioimmunoassay; type: functional, cell-based; parameters: scale not given: the % may be the effect or the level left
Procedure, shortened: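 HEK293 cells expressing NK2 receptor are seeded at 50000 on collagen-coated wells and cultured 3 days (~80% confluency). They are stimulated with increasing NKA concentrations with or without 10 μM compound. The reaction is stopped with ice-cold 0.2 M HCl and cAMP is measured by radioimmunoassay. Values are mean ± SD of six determinations; the change in maximal response amplitude is reported.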

[5] = biological target: T1, Substance-K receptor (Rattus norvegicus); test: Allosteric modulation of rat NK2 receptor expressed in HEK293 cells assessed as formation of active receptor calcium-triggering conformation at 50 uM in presence of 20nM NKA-Bo by FRET assay; type: functional, cell-based
[6] = biological target: T1, Substance-K receptor (Rattus norvegicus); test: Allosteric modulation of rat NK2 receptor expressed in HEK293 cells assessed as formation of active receptor cAMP-producing conformation at 10 uM in presence of 20nM NKA-Bo by FRET assay; type: functional, cell-based; procedure, shortened: as §1
[7] = biological target: T1, Substance-K receptor (Rattus norvegicus); test: Allosteric modulation of rat NK2 receptor expressed in HEK293 cells assessed as formation of active receptor cAMP-producing conformation at 50 uM in presence of 20nM NKA-Bo by FRET assay; type: functional, cell-based

SMILES	Activity [1]	inhibition [2]	other results
N#CCN(Cc1ccccc1)Cc1ccc2ccccc2n1	47%	0%	–
N#CCCCN(Cc1ccccc1)Cc1ccc2ccccc2c1	68%	0%	Emax [3]: 120%; Activity [4]: 47%
CN1CCN(C(=O)CN(Cc2ccccc2)Cc2ccc3ccccc3c2)CC1	58%	0%	–
O=C(O)CCCCN(Cc1ccccc1)Cc1ccc2ccccc2c1	44%	0%	–
COc1ccc(CN(CC#N)Cc2ccc3ccccc3c2)cc1	54%	0%	–
N#CCN(Cc1ccccc1)Cc1ccc(Cl)cc1	53%	0%	–
N#CCN(C/C=C/c1ccccc1)Cc1ccccc1	47%	0%	–
CCCCCCCCCCCCCCCCOC(=O)CN(Cc1ccccc1)Cc1ccc2ccccc2c1	38%	0%	–
N#CCN(Cc1ccc2ccccc2c1)Cc1ccccc1Br	43%	0%	–
O=C(CN(Cc1ccccc1)Cc1ccc2ccccc2c1)OCCN1CCOCC1	42%	0%	–
N#CCN(Cc1ccc(Br)cc1)Cc1ccc2ccccc2c1	45%	0%	–
N#CCN(Cc1ccccc1)Cc1cnc2ccccc2c1	46%	21%	–
CCOC(=O)CCCCN(Cc1ccccc1)Cc1ccc2ccccc2c1	52%	0%	–
O=C(CN(Cc1ccccc1)Cc1ccc2ccccc2c1)N1CCN(c2ccccc2)CC1	43%	0%	–
c1ccc(CN(Cc2ccc3ccccc3c2)c2cccnc2)cc1	59%	0%	–
N#CCN(Cc1ccc(CCc2ccccc2)cc1)Cc1ccc2ccccc2c1	39%	20%	–
N#CCN(Cc1ccccc1)Cc1ccc2ccccc2c1	50%	0%	Activity [5]: 95%; Activity [6]: 50%; Activity [7]: 5%; Activity [3]: inactive; Activity [4]: 33%
N#CCN(Cc1ccccc1)Cc1cccc(Cl)c1	45%	0%	–
c1ccc(CN(Cc2ccc3ccccc3c2)c2ccccn2)cc1	56%	17%	–
O=C(CN(Cc1ccccc1)Cc1ccc2ccccc2c1)OCCc1ccccc1	46%	0%	–
CCOC(=O)CN(Cc1ccccc1)Cc1ccc2ccccc2c1	51%	0%	–
c1ccc(CN(Cc2ccc3ccccc3c2)c2ccncn2)cc1	61%	34%	–
O=C(CN(Cc1ccccc1)Cc1ccc2ccccc2c1)OCCO	53%	0%	–
N#CCN(Cc1ccc(I)cc1)Cc1ccc2ccccc2c1	47%	0%	–
C#CCN(Cc1ccccc1)Cc1ccc2ccccc2c1	51%	0%	–
O=C(CN(Cc1ccccc1)Cc1ccc2ccccc2c1)N1CCCCC1	44%	0%	–
N#CCN(Cc1ccccc1)Cc1ccc(C(F)(F)F)cc1	48%	0%	–
COc1ccc(CN(CC#N)Cc2ccccc2)cc1	49%	0%	–
O=C(O)CN(Cc1ccccc1)Cc1ccc2ccccc2c1	35%	0%	–
CCCCNC(=O)CN(Cc1ccccc1)Cc1ccc2ccccc2c1	54%	0%	–
